Measurements gathered from unrelated publications.
Compare with care: the assays were run in different laboratories.
Target: Serine/threonine-protein kinase PLK1 (PLK1, Homo sapiens, UniProt P53350)

SMILES	observed	method	tested at	remaining binding [%]
CN(CCCC(F)(F)F)c1nccc(-c2cnn3ncccc23)n1	binding		1 µM	84
c1ccc(N2CCN(Cc3nc4ccccc4[nH]3)CC2)nc1	binding	competition with immobilised ligand	1 µM	100
COc1ccnn2ncc(-c3ccnc(N(C)C)n3)c12	binding		1 µM	94
O=C(N[C@H]1CCCCC/C=C\C2C[C@@]2(C(=O)O)NC(=O)[C@@H]2C[C@@H](Oc3ccncc3)CN2C1=O)OC1CCCC1 (some centres unmarked)	binding	competition with immobilised ligand	1 µM	71
C[C@H]1CCN(c2nccc(-c3cnn4ncccc34)n2)C1	binding		1 µM	100
COc1cnc(Nc2cccc(S(N)(=O)=O)c2)nc1N1CCN(c2ccccc2)CC1	binding	competition with immobilised ligand	1 µM	79
CCCOc1ccc([C@H]2[C@H](C(=O)O)[C@@H](c3ccc4c(c3)OCO4)CN2CC(=O)Nc2c(CC)cccc2CC)cc1	cell-free assay	competition with immobilised ligand	1 µM	80
C=CC(=O)N1CCC(C(=O)NCC(=O)N2CCN(c3nc(-c4cnc(N)nc4C(F)F)nc(N4CCOCC4)n3)CC2)CC1	binding	competition with immobilised ligand	1 µM	99
COc1ncc2cc3ccccc3nc2c1C#N	cell-free assay	competition with immobilised ligand	5 µM	73
O=C(c1ccc(Nc2nccc(-c3cc4ccccc4s3)n2)cc1)N1CCC(N2CCCC2)CC1	binding	competition with immobilised ligand	1 µM	89
O=C(NCc1ncc(C(F)(F)F)cc1Cl)c1ccc2c(c1)C1(CCS(=O)(=O)CC1)[C@H](C1CC1)N2S(=O)(=O)c1ccc(F)cc1	cell-free assay	competition with immobilised ligand	1 µM	86
F[C@@H]1CCN(c2nccc(-c3cnn4ncccc34)n2)C1	binding		1 µM	100
C[C@@H]1CN(c2ccc3ncc(-c4ccc5[nH]nc(C6CC6)c5c4)n3n2)C[C@H](C)O1	binding	competition with immobilised ligand	50 nM	97
Nc1cnc(N2CCc3cc(S(=O)(=O)Nc4c(F)cc(Cl)cc4F)cc(N4CCCC4=O)c32)nc1	cell-free assay	competition with immobilised ligand	1 µM	100
Cc1cnn2ncc(-c3ccnc(N(C)C)n3)c2c1	binding		1 µM	84
O=C(c1ccc(Nc2ncc(Cl)c(-c3cc4ccccc4s3)n2)cc1)N1CCC(N2CCCC2)CC1	binding	competition with immobilised ligand	1 µM	57
CC1=C(C#N)C(c2ccc3c(c2)c(NC(=O)c2ccccc2C)nn3C)C(C#N)=C(C)N1	cell-free assay	competition with immobilised ligand	1 µM	85
CNC(=O)c1ccccc1Nc1cc(Nc2ccc(N3CCOCC3)cc2OC)ncc1C(F)(F)F	binding	competition with immobilised ligand	1 µM	< 10
CC(C)(C)c1ccc(-c2nc(CBr)nn2-c2cccc(O)c2)cc1	cell-free assay	competition with immobilised ligand	10 µM	84
c1cncc(-c2cccc(Nc3nccc(NC4CCCCC4)n3)c2)c1	binding	competition with immobilised ligand	10 µM	78
CCN1CCN(Cc2ccc(C(=O)Nc3ccc(C)c(Oc4ccc5c(c4)CC(=O)N5)c3)cc2C(F)(F)F)CC1	binding	competition with immobilised ligand	1 µM	100
O=C(NCC1CCOCC1)c1n[nH]cc1NC(=O)c1c(F)cccc1F	binding	competition with immobilised ligand	1 µM	90
CN(C(=O)c1ccccc1)c1cc(N(C)c2ccc3c(c2)CCc2ccc(C(=O)NCCN4CCOCC4)cc2C3=O)ccc1F	cell-free assay	competition with immobilised ligand	1 µM	100
Cc1cnc(Nc2ccc(C(=O)N3CCC(N4CCCC4)CC3)cc2)nc1-c1cc2ccccc2s1	binding	competition with immobilised ligand	1 µM	37
C[C@@H](c1cccc(C#N)c1)n1cc(Cl)cc(C(N)=O)c1=N	cell-free assay	competition with immobilised ligand	1 µM	98
N[C@@H]1CCN(c2nccc(-c3cnn4ncccc34)n2)C1	binding		1 µM	100
